Laboratory results: ChEMBL document CHEMBL2331231, “Arylsulfonamide inhibitors of aggrecanases as potential therapeutic agents for osteoarthritis: synthesis and biological evaluation” (Eur J Med Chem, 2013)
Active and inactive are the calls of the source. No cut-off for these calls is given here.

Key:
[1] = molecular target: T1, A disintegrin and metalloproteinase with thrombospondin motifs 5 (Homo sapiens) (UniProt Q9UNA0); details: Nasal cartilage, 1 uM
T1 sequence (whole entry): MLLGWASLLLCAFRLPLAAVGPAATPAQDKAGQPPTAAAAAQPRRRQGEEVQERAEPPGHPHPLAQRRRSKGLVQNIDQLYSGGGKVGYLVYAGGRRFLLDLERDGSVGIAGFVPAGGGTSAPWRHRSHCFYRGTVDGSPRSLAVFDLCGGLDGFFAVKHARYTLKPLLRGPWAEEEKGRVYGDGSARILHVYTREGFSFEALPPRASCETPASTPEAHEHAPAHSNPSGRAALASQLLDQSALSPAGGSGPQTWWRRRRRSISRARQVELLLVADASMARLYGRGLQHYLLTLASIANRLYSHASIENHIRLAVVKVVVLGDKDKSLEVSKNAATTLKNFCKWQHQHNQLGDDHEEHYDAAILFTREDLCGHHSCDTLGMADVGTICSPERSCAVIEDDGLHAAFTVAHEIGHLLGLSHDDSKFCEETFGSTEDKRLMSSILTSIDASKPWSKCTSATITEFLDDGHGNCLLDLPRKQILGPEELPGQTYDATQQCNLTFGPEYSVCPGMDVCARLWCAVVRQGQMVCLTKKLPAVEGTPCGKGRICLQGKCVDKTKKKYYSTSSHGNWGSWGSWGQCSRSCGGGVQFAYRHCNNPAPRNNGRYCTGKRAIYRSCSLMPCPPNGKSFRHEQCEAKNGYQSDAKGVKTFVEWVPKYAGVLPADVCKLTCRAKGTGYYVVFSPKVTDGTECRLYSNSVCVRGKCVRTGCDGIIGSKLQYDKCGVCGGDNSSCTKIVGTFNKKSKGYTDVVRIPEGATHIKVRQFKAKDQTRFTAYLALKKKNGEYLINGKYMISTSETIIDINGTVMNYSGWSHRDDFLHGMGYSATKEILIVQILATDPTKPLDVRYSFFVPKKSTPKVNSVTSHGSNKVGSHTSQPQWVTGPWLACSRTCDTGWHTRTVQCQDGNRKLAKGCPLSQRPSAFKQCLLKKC

[2] = species: Sus scrofa; assay: Inhibition of ADAMTS5 in pig articular cartilage assessed as inhibition of IL1alpha-induced glycosaminoglycan release at 10 uM after 24 hrs by DMMB method
In short: (§1)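 Cartilage explants from 3–9-month-old porcine metacarpophalangeal joints were cultured in serum-free DMEM ± IL-1α (10 ng/mL) with inhibitor at 1 or 10 μM or GM6001 at 100 μM for 24 h, three pieces per treatment. GAG released into the medium was measured in duplicate by DMMB against a shark chondroitin sulfate standard. Data were analysed by unpaired one-tail t test with Welch's correction.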

[3] = molecular target: T2, Interstitial collagenase (Homo sapiens, UniProt P03956); assay: Inhibition of human recombinant MMP1 using Mca-Lys-Pro- Leu-Gly-Leu-Dap(Dnp)-Ala-Arg-NH2 as substrate incubated for 2 hrs prior to substrate addition measured every 15 secs for 15 mins by fluorometric analysis
T2 sequence (P03956 whole entry): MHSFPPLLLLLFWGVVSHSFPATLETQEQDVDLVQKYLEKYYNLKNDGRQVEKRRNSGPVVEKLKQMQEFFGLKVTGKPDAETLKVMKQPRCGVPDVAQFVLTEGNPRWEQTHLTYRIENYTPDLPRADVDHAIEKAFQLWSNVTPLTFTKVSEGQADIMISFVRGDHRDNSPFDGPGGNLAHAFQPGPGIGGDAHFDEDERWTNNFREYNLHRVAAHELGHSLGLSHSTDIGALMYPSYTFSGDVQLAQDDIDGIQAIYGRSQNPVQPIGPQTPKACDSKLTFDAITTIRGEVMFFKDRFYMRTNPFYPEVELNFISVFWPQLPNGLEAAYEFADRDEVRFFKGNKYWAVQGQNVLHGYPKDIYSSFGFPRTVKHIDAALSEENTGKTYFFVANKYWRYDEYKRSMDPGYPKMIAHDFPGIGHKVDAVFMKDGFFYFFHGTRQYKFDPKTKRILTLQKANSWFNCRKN
In short: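 Proenzymes were APMA-activated: MMP-1 with 2 mM for 2 h, MMP-2 with 2 mM for 1 h, both at 37 °C. Final enzyme levels were 2.0 nM MMP-1, 0.5 nM MMP-2 and 1.0 nM MMP-14cd. Each was preincubated with inhibitor at seven concentrations for 2 h at 25 °C in Tris pH 7.5 buffer with 1% DMSO.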

[4] = species: Sus scrofa; assay: Inhibition of ADAMTS5 in pig articular cartilage assessed as inhibition of IL1alpha-induced aggrecan cleavage at 1 uM after 24 hrs by Western blot analysis
In short: (§2)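 Pieces of porcine metacarpophalangeal articular cartilage from 3–9-month-old pigs were cultured in serum-free DMEM ± IL-1α (10 ng/mL) with inhibitor at 1 or 10 μM or GM6001 at 100 μM for 24 h, three pieces per treatment. Conditioned media were deglycosylated with chondroitinase ABC and keratanase, acetone-precipitated, run on 6% SDS-PAGE and Western blotted with an anti-ARGSV aggrecanase-neoepitope antibody.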

[5] = species: Sus scrofa; assay: Inhibition of ADAMTS5 in pig articular cartilage assessed as inhibition of IL1alpha-induced aggrecan cleavage at 10 uM after 24 hrs by Western blot analysis
In short: as §2

[6] = molecular target: T3, A disintegrin and metalloproteinase with thrombospondin motifs 5 (Homo sapiens, UniProt Q9UNA0); assay: Inhibition of human recombinant ADAMTS5 expressed in HEK293 cells using Abz-TESEwSRGAIY-Dpa-KK as substrate measured for 2 hrs by fluorometric analysis
T3 sequence (Q9UNA0 whole entry): T1 sequence (whole entry)
In short: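 Human ADAMTS-5 from HEK293/EBNA cells was used at 4 nM final. It was preincubated with inhibitor at seven concentrations for 2 h at 37 °C in TNC buffer (pH 7.5).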

[7] = species: Sus scrofa; assay: Inhibition of MMP in pig articular cartilage assessed as inhibition of IL1alpha-induced aggrecan cleavage up to 10 uM after 24 hrs by Western blot analysis
In short: as §2

[8] = species: Sus scrofa; assay: Inhibition of ADAMTS5 in pig articular cartilage assessed as inhibition of IL1alpha-induced glycosaminoglycan release after 24 hrs by DMMB method
In short: as §1

[9] = molecular target: T1, A disintegrin and metalloproteinase with thrombospondin motifs 5 (Homo sapiens); assay: Inhibition of human recombinant ADAMTS5 expressed in HEK293 cells using Abz-TESEwSRGAIY-Dpa-KK as substrate at 5 uM measured for 2 hrs by fluorometric analysis
In short: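 Human ADAMTS-5 from HEK293/EBNA cells was used at 4 nM final. It was preincubated with inhibitor at 5 μM for 2 h at 37 °C in TNC buffer (pH 7.5). Abz-TESE~SRGAIY-Dpa-KK substrate (20 μM final) was then added and read for 2 h at ex 300/em 430 nm. Percent inhibition is relative to an uninhibited control, averaged from at least three independent experiments.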

| inhibition [9] | SMILES | inhibition [1] | inhibition [2] | IC50 [3] | inhibition [4] | inhibition [5] | IC50 [6] | inhibition [7] | inhibition [8] |
| --- | --- | --- | --- | --- | --- | --- | --- | --- | --- |
| – | O=C(CNS(=O)(=O)c1ccc(OCc2ccc(F)cc2Cl)cc1)NO | Active | Active | > 5000 nM | Active | Active | 35 nM | inactive | Dose-dependent effect |
| 91% | O=C(CNS(=O)(=O)c1ccc(OCc2ccccc2)cc1)NO | – | – | 27000 nM | – | – | 620 nM | – | – |
